Results taken from ChEMBL document CHEMBL5338787, “Discovery of Novel Bruton's Tyrosine Kinase PROTACs with Enhanced Selectivity and Cellular Efficacy” (J Med Chem, 2023).
Activity calls are given as the source filed them. The calls are words filed in the database; no cut-off is given here.

Assays:
Format in all cases: cell-based
[1] = biological target: T1, Protein cereblon/Tyrosine-protein kinase BTK (Homo sapiens, UniProt Q06187+Q96SW2); test: PROTAC activity at BTK/CRBN protein protein interaction in human Ramos cell assessed as degradation of BTK incubated for 17 hrs measured by Western blot analysis relative to control
Summary of the method: (§1)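 Ramos or JeKo-1 cells (2 × 10^6 per well) were exposed for 17 h to 3000–0.15 nM PROTAC in 3-fold steps. Cells were lysed and analysed by western blot, with BTK normalised to β-actin. DC50 and Dmax come from the dose-response; DC50 is the mean ± SD of two independent experiments.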
Target sequence in this assay (Q06187 2-659 limits assumed): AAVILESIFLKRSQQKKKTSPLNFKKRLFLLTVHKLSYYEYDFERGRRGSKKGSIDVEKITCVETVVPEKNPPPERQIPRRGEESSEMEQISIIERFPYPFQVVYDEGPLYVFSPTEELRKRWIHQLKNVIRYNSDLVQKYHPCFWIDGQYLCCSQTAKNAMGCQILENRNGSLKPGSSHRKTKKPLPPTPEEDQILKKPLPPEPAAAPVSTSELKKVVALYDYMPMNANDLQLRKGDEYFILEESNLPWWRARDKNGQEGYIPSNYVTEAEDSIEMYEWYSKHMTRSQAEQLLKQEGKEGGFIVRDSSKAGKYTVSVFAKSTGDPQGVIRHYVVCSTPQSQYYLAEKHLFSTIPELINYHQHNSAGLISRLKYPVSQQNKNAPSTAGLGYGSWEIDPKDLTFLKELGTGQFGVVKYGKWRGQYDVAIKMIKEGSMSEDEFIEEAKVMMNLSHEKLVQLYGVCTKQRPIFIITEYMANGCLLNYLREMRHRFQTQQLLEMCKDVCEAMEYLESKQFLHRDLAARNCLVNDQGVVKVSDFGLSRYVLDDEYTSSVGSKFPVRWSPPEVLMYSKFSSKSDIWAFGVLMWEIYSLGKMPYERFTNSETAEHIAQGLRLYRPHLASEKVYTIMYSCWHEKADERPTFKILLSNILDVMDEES
Target sequence in this assay (Q96SW2 whole entry partner): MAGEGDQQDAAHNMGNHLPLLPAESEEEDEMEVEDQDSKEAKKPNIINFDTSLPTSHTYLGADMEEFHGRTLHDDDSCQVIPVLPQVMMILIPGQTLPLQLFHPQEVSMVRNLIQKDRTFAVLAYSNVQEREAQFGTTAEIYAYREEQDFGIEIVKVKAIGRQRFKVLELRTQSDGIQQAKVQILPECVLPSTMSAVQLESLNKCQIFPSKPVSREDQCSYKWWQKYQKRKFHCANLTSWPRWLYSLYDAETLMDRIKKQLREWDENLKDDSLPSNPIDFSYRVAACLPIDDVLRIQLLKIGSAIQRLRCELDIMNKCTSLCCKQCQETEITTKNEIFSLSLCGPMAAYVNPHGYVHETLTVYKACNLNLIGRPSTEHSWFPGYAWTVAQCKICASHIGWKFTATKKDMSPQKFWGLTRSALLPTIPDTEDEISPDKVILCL

[2] = biological target: T1, Protein cereblon/Tyrosine-protein kinase BTK; test: PROTAC activity at BTK/CRBN protein protein interaction in human JeKo-1 cell assessed as degradation of BTK incubated for 17 hrs measured by Western blot analysis; summary of the method: as §1
Target sequence in this assay (Q06187 whole entry): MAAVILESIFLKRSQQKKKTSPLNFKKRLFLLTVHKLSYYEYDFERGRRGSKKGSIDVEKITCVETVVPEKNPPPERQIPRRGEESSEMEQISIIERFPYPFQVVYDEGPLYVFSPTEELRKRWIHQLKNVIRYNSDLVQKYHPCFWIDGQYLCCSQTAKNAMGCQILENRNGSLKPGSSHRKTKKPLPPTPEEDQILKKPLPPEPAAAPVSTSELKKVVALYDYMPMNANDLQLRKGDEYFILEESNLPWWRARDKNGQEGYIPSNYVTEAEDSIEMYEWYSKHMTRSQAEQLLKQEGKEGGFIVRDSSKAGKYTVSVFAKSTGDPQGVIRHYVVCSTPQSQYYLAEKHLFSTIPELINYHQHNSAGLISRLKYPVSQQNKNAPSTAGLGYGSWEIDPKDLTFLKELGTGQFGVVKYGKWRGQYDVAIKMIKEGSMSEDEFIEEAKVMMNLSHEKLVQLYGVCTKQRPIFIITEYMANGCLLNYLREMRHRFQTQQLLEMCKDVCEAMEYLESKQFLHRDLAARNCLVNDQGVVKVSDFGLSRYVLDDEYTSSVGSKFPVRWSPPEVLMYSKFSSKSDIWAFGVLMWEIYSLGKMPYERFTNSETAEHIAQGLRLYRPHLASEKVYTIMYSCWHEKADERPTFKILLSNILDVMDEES
Target sequence in this assay (Q96SW2 whole entry): as the sequence (Q96SW2 whole entry partner) above

[3] = biological target: T1, Protein cereblon/Tyrosine-protein kinase BTK; test: PROTAC activity at BTK/CRBN protein protein interaction in human JeKo-1 cell assessed as degradation of BTK incubated for 17 hrs measured by Western blot analysis relative to control; summary of the method: as §1
Target sequence in this assay (Q06187 2-659 limits assumed): as the sequence (Q06187 2-659 limits assumed) above
Target sequence in this assay (Q96SW2 whole entry partner): as the sequence (Q96SW2 whole entry partner) above

[4] = biological target: Tyrosine-protein kinase BTK (Homo sapiens, UniProt Q06187); test: Degradation of BTK in human TMD8 cells by measuring protein level at 111 nM for 6 hrs using label free proteomic analysis
Summary of the method: (§2)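 TMD8 cells (2 × 10^6) given 111 nM or DMSO for 6 h in duplicate. Lysed in 5% SDS/50 mM TEAB pH 8.5. 200 μg protein reduced (10 mM DTT, 55 °C, 30 min), alkylated (50 mM iodoacetamide), S-Trap processed, then LC-MS/MS. Label-free matched-peptide quantitation against DMSO, human UniProt; Benjamini–Hochberg-corrected p-values.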

[5] = biological target: Tyrosine-protein kinase CSK (Homo sapiens) (UniProt P41240); test: Degradation of CSK in human TMD8 cells by measuring protein level at 111 nM for 6 hrs using label free proteomic analysis; summary of the method: as §2
[6] = biological target: Tyrosine-protein kinase SYK (Homo sapiens) (UniProt P43405); test: Degradation of SYK in human TMD8 cells by measuring protein level at 111 nM for 6 hrs using label free proteomic analysis; summary of the method: as §2
[7] = biological target: Tyrosine-protein kinase FRK (Homo sapiens) (UniProt P42685); test: Degradation of FRK in human TMD8 cells by measuring protein level at 111 nM for 6 hrs using label free proteomic analysis; summary of the method: as §2
[8] = biological target: Tyrosine-protein kinase HCK (Homo sapiens) (UniProt P08631); test: Degradation of HCK in human TMD8 cells by measuring protein level at 111 nM for 6 hrs using label free proteomic analysis; summary of the method: as §2
[9] = biological target: Tyrosine-protein kinase Lyn (Homo sapiens) (UniProt P07948); test: Degradation of LYN in human TMD8 cells by measuring protein level at 111 nM for 6 hrs using label free proteomic analysis; summary of the method: as §2
[10] = biological target: T2, Tyrosine-protein kinase BAZ1B (Homo sapiens) (UniProt Q9UIG0); test: Degradation of BAZ1B in human TMD8 cells by measuring protein level at 111 nM for 6 hrs using label free proteomic analysis; summary of the method: as §2
T2 sequence (whole entry): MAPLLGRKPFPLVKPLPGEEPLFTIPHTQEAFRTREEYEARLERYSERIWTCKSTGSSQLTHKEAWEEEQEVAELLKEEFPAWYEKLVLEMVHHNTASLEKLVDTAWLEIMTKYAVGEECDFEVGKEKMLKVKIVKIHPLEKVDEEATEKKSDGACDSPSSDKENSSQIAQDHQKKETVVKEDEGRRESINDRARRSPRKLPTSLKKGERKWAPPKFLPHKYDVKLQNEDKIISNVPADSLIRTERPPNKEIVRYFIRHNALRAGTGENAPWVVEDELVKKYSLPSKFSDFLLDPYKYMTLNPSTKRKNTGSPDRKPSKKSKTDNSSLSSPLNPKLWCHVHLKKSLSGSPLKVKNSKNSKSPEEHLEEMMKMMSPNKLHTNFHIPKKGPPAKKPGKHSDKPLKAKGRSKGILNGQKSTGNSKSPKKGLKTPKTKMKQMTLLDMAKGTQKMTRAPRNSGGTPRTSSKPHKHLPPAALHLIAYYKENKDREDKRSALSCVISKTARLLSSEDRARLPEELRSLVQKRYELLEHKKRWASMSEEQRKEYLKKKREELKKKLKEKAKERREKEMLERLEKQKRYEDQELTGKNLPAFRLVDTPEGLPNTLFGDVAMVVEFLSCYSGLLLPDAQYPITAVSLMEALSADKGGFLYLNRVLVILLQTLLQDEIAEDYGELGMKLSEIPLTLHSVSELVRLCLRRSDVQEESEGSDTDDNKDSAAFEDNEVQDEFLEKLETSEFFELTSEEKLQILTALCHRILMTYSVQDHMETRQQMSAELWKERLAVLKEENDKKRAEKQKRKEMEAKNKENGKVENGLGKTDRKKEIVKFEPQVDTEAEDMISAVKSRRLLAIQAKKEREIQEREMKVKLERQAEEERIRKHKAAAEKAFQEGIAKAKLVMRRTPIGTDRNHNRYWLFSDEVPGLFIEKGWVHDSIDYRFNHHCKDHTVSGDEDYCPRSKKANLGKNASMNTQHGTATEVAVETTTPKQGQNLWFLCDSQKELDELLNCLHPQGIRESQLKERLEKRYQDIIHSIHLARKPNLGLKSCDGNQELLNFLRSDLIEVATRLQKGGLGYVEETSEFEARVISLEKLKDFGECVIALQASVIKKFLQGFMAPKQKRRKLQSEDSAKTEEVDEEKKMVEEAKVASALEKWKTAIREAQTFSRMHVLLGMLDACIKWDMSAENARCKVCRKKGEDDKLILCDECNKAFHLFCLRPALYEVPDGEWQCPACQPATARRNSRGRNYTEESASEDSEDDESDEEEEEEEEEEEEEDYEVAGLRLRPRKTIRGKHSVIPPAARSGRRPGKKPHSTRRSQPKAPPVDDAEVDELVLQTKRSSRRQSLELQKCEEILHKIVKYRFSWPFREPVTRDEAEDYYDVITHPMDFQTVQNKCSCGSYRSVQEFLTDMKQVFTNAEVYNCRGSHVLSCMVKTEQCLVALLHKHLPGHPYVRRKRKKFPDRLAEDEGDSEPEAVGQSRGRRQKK

[11] = biological target: Non-receptor tyrosine-protein kinase TYK2 (Homo sapiens) (UniProt P29597); test: Degradation of TYK2 in human TMD8 cells by measuring protein level at 111 nM for 6 hrs using label free proteomic analysis; summary of the method: as §2
[12] = biological target: Tyrosine-protein kinase Fes/Fps (Homo sapiens) (UniProt P07332); test: Degradation of Fes/Fps in human TMD8 cells by measuring protein level at 111 nM for 6 hrs using label free proteomic analysis; summary of the method: as §2
[13] = biological target: DNA-binding protein Ikaros (Homo sapiens) (UniProt Q13422); test: Degradation of IKZF1 in human TMD8 cells by measuring protein level at 111 nM for 6 hrs using label free proteomic analysis; summary of the method: as §2
[14] = biological target: Zinc finger protein Aiolos (Homo sapiens) (UniProt Q9UKT9); test: Degradation of IKZF3 in human TMD8 cells by measuring protein level at 111 nM for 6 hrs using label free proteomic analysis; summary of the method: as §2
[15] = biological target: Eukaryotic peptide chain release factor GTP-binding subunit ERF3A (Homo sapiens) (UniProt P15170); test: Degradation of […] in human TMD8 cells by measuring protein level at 111 nM for 6 hrs using label free proteomic analysis; summary of the method: as §2

DNA-binding protein Ikaros (Homo sapiens), sequence (Q13422 whole entry): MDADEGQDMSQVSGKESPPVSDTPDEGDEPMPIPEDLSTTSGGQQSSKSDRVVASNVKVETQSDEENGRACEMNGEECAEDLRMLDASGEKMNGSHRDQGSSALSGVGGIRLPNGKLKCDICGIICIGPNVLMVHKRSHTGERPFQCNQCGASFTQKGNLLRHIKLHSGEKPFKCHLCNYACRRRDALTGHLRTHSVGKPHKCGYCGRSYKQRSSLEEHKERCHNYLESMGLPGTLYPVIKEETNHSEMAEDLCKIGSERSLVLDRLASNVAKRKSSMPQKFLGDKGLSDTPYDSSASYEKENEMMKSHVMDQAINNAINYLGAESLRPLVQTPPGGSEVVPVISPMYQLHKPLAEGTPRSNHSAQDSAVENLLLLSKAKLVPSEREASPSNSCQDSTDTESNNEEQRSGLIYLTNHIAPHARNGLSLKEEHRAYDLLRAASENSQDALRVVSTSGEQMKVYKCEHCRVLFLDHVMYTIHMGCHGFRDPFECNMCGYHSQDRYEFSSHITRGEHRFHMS
Tyrosine-protein kinase FRK (Homo sapiens), sequence (P42685 whole entry): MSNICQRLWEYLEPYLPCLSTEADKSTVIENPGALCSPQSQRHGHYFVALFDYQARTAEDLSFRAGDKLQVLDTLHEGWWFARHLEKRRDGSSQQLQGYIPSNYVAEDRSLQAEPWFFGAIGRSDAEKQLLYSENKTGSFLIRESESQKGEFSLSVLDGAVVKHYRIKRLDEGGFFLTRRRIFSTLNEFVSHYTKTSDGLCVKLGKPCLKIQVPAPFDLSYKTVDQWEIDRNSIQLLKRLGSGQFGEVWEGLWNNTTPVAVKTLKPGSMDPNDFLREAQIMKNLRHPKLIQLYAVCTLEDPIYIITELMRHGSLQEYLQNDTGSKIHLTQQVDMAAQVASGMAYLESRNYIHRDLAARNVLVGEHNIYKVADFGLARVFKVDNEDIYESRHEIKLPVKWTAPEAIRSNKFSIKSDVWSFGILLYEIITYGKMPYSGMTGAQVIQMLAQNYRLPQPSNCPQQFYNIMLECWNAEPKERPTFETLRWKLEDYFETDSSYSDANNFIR
Tyrosine-protein kinase BTK, sequence (Q06187 whole entry): as the sequence (Q06187 whole entry) above
Tyrosine-protein kinase Fes/Fps (Homo sapiens), sequence (P07332 whole entry): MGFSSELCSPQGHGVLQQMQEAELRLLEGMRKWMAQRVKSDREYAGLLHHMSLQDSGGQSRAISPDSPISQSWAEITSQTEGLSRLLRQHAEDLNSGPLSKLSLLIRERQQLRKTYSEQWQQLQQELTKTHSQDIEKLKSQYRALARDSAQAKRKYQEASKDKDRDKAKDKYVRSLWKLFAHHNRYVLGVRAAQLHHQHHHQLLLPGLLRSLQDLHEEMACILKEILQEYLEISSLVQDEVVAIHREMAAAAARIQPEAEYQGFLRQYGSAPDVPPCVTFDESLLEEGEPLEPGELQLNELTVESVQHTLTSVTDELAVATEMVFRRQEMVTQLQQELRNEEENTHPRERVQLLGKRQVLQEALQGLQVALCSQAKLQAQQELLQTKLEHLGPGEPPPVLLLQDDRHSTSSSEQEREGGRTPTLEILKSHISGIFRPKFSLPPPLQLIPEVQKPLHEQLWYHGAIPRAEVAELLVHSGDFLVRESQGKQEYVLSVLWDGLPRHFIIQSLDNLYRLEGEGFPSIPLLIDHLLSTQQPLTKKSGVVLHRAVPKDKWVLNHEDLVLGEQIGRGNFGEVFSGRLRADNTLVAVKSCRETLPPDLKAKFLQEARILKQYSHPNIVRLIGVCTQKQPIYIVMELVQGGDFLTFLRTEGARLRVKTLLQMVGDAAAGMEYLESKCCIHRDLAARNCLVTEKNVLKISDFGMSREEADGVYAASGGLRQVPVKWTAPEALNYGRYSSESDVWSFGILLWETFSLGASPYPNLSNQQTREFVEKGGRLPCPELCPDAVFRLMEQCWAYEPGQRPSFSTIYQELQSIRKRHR
Non-receptor tyrosine-protein kinase TYK2 (Homo sapiens), sequence (P29597 whole entry): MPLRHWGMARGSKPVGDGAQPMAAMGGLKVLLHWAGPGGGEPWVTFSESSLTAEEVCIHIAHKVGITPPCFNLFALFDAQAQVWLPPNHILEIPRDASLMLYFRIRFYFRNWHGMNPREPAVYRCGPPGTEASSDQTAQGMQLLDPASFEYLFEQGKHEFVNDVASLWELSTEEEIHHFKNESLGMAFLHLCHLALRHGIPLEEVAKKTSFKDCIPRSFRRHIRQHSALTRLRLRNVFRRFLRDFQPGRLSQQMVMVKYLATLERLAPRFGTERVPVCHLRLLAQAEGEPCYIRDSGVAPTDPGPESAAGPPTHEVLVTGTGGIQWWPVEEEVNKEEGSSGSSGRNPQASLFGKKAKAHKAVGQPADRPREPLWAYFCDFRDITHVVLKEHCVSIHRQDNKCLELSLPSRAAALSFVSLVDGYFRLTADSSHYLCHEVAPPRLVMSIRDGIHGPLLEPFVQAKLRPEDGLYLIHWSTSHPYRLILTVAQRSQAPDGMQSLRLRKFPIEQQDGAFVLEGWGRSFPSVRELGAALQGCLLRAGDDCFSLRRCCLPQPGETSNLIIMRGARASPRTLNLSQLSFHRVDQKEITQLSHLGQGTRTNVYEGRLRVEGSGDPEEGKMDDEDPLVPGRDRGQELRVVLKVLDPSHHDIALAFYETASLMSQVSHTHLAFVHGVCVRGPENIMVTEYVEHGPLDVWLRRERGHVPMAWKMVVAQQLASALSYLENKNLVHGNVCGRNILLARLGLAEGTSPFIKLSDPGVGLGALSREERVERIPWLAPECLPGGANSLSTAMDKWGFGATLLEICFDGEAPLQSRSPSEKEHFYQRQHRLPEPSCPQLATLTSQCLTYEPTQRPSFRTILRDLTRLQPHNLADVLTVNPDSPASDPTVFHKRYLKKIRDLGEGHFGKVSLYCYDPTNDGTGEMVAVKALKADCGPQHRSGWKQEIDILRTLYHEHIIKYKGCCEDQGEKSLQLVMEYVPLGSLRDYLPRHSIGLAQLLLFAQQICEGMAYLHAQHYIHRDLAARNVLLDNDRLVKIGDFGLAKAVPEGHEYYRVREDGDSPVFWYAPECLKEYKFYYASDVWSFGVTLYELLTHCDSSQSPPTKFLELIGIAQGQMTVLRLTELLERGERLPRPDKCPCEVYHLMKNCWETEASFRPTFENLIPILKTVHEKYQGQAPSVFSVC

SMILES | Emax [1] | DC50 [2] | Emax [3] | Activity [4] | Activity [5] | Activity [6] | Activity [7] | Activity [8] | Activity [9] | Activity [10] | Activity [11] | Activity [12] | Activity [13] | Activity [14] | Activity [15]
C[C@H]1CN(C(=O)CNc2cccc3c2C(=O)N(C2CCC(=O)NC2=O)C3=O)CCN1c1ccc(Nc2cc(-c3ccnc(N4CCn5c(cc6c5CC(C)(C)C6)C4=O)c3CO)cn(C)c2=O)nc1 (stereo not given in full) | 97.1% | 0.6 nM | 95.7% | Active | inactive | inactive | inactive | inactive | inactive | inactive | inactive | inactive | Active | Active | inactive
C[C@H]1CN(C(=O)COc2cccc3c2C(=O)N(C2CCC(=O)NC2=O)C3=O)CCN1c1ccc(Nc2cc(-c3ccnc(N4CCn5c(cc6c5CC(C)(C)C6)C4=O)c3CO)cn(C)c2=O)nc1 (stereo not given in full) | 96.2% | 3.1 nM | 97% | Active | inactive | inactive | inactive | inactive | inactive | inactive | inactive | inactive | inactive | inactive | inactive
